*1 amine or outer side, *2 acyl side, *3 side chain or, on linkers, in order; H or OH if unused. Where a SMILES comes first, the peptide text is derived from it. Bridges are numbered along the chain shown (N, C = ends). Roman numbers before positions name the chains, in order. [ ]: non-standard residue; d: D form. X1 = CCC(=O)NCCCCNC(=O)/N=C(\N)NCCC[C@H](N[*:1])C(=O)[*:2]; X6 = CCC(=O)NCCCCNC(=O)/N=C(/N)NCCC[C@H](N[*:1])C(=O)[*:2]; X3 = NCCOCCOCCNC(=O)/N=C(\N)NCCC[C@H](N[*:1])C(=O)[*:2]; X4 = NCCOCCOCCNC(=O)/N=C(/N)NCCC[C@H](N[*:1])C(=O)[*:2]; X2 = NCCCCNC(=O)/N=C(\N)NCCC[C@H](N[*:1])C(=O)[*:2]; X7 = NCCCCNC(=O)/N=C(/N)NCCC[C@H](N[*:1])C(=O)[*:2]; Suberoyl = O=C(CCCCCCC(=O)[*:2])[*:1]

The source of these data is ChEMBL document CHEMBL3784921, “Mimicking of Arginine by Functionalized N(ω)-Carbamoylated Arginine As a New Broadly Applicable Approach to Labeled Bioactive Peptides: High Affinity Angiotensin, Neuropeptide Y, Neuropeptide FF, and Neurotensin Receptor Ligands As Examples” (J Med Chem, 2016).

Series [1] can be described thus: Chemical stability of compound at 200 uM at pH 7 at 21 degC after 24 to 48 hrs by reversed-phase HPLC analysis. The class given is physicochemical. Particulars: buffer, pH 7, 200 µM. The essentials: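 Peptide incubated in phosphate buffer (PBS), pH 7.0, 21 °C, for 24 or 48 h. Remaining intact peptide assessed by reversed-phase HPLC chromatograms.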
Series [2] addresses T1, Type-1 angiotensin II receptor (Homo sapiens, UniProt P30556).
T1 sequence (P30556 whole entry): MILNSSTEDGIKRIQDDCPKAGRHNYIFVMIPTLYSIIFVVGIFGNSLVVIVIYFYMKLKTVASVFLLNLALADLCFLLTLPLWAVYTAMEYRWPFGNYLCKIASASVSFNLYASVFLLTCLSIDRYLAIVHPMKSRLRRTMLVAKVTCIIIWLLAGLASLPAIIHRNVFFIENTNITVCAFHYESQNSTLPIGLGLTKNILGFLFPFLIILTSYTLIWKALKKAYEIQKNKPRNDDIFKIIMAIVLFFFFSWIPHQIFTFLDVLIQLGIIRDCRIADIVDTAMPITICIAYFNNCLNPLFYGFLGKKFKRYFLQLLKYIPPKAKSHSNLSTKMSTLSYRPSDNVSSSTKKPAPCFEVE
The series can be described thus: Agonist activity at human AT1 receptor transfected in CHO cells co-expressing Galpha16-mtAEQ assessed as induction of intracellular Ca2+ mobilization by bioluminescence assay. In kind it is functional, cell-based. (In general: Calcium flux is commonly read through the fluorescence of an indicator in the cells.)

Series [3] concerns the target T1, Type-1 angiotensin II receptor. The series can be described thus: Displacement of [3H]-Asp-{Nomega-[N-(4-propanoylaminobutyl)aminocarbonyl]}Arg-ValTyr-Ile-His-Pro-Phe-OH Tris(hydrotrifluoroacetate) from human AT1 receptor transfected in CHO cells co-expressing Galpha16-mtAEQ after 2 hrs by liquid scintillation counting. The class given is cell-based. For orientation: In a radioligand displacement assay an active substance lowers the binding of a labelled ligand.

In series [4] the target is Neuropeptide FF receptor 2 (Homo sapiens, UniProt Q9Y5X5). In words: Displacement of [3H]EYE from human NPFF2 receptor expressed in CHO cell membranes after 1 hr by liquid scintillation spectrophotometric counting.
In series [5] the target is T2, Neurotensin receptor type 1 (Homo sapiens, UniProt P30989). In words: Displacement of [3H]-{Nomega-[N-(4-propanoylaminobutyl)aminocarbonyl]}Arg-Arg-ProTyr-Ile-Leu-OH Tris(hydrotrifluoroacetate) from NTSR1 in human HT-29 cells after 2 hrs by liquid scintillation counting. In kind it is cell-based.
Series [6] has as its target T2, Neurotensin receptor type 1. The series can be described thus: Agonist activity at NTSR1 in human HT-29 cells assessed as induction of intracellular Ca2+ mobilization by fura-2 dye-based spectrofluorimetric analysis. The class given is functional, cell-based.
Series [7] has the same target. In words: Displacement of [3H]-{Nomega-[N-(4-propanoylaminobutyl)aminocarbonyl]}Arg-Arg-ProTyr-Ile-Leu-OH Tris(hydrotrifluoroacetate) from human NTSR1 transfected in CHO cells co-expressing Galpha16-mtAEQ after 2 hrs by liquid scintillation counting. The class given is cell-based.
Series [8] addresses Neurotensin receptor type 2 (Homo sapiens, UniProt O95665). In words: Displacement of [3H]NT(8 to 13 residues) from human NTSR2 expressed in HEK293 cell membranes.
For series [9], the target named is Neuropeptide Y receptor type 4 (Homo sapiens, UniProt P50391). The series can be described thus: Displacement of S0586[K4]hpp from human NPY4 receptor expressed in CHO cells co-expressing Gqi5-mtAEQ by flow cytometric analysis. In kind it is cell-based. On the technique in general: A flow cytometer gives signals particle by particle.
Sequence of Neuropeptide Y receptor type 4 (P50391 whole entry): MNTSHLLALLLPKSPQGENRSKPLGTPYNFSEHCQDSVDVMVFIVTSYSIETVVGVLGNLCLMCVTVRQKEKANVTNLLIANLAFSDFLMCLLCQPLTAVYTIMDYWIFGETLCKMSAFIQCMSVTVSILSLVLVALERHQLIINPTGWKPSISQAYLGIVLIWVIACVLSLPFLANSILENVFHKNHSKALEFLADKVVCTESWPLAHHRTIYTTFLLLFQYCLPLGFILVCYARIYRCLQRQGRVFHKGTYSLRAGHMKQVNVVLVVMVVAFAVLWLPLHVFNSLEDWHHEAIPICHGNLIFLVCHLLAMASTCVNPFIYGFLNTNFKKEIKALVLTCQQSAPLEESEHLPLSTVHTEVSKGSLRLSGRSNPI

T2 sequence (P30989 whole entry): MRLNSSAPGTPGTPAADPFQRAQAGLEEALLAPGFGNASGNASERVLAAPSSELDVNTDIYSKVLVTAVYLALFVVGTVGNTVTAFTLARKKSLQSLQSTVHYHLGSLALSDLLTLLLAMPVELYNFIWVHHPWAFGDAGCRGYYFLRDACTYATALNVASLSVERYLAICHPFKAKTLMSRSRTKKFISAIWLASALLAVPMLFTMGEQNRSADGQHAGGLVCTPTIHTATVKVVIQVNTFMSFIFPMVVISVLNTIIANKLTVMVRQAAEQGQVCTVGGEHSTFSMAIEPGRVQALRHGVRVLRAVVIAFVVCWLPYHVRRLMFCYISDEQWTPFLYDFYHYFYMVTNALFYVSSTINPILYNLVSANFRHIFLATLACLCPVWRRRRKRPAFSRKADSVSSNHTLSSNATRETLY
Sequence of Neuropeptide FF receptor 2 (Q9Y5X5 whole entry): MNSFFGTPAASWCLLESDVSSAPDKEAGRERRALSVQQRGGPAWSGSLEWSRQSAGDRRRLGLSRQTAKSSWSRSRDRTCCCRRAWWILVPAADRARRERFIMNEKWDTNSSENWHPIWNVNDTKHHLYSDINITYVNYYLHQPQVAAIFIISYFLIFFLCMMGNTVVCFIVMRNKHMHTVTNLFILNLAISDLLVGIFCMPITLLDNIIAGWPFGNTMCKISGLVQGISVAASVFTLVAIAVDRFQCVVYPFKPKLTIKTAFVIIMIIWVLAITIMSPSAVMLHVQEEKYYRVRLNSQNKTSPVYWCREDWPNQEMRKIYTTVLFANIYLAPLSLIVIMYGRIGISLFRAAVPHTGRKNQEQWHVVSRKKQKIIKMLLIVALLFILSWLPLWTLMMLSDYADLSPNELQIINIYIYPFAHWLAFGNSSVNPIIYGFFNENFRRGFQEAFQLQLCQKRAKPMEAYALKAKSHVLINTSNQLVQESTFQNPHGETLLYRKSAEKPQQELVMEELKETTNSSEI
Sequence of Neurotensin receptor type 2 (O95665 whole entry, the tested form may be a part): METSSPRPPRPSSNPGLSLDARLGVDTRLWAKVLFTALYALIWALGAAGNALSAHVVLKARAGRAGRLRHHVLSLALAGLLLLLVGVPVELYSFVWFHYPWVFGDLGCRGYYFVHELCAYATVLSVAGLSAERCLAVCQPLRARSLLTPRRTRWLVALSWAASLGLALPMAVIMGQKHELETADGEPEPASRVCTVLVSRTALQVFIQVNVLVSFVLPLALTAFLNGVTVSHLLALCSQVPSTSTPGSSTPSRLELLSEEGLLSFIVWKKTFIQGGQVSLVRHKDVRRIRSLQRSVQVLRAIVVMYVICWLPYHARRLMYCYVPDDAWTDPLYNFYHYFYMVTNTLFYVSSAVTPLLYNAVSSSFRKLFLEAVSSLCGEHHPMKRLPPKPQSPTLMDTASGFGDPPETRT

By Ki is commonly meant a measure of affinity in units of concentration, obtained from inhibition or displacement. A low value points to a stronger hold on the target. As for `CC[C@H](C)[C@H](NC(=O)[C@H](Cc1ccc(O)cc1)NC(=O)[C@@H](NC(=O)[C@H](CCCN/C(N)=N/C(=O)NCCOCCOCCN)NC(=O)[C@@H](N)CC(=O)O)C(C)C)C(=O)N[C@@H](Cc1cnc[nH]1)C(=O)N1CCC[C@H]1C(=O)N[C@@H](Cc1ccccc1)C(=O)O.O=C(O)C(F)(F)F.O=C(O)C(F)(F)F.O=C(O)C(F)(F)F.O=C(O)C(F)(F)F` (H-D[X3]VYIHPF-OH), the Stability entry in series [1] was “Stable”. Further, the EC50 in series [2] was determined as 2.1 nM. The same molecule showed a Ki in series [3] of 2.8 nM.

Turning to `CCC(=O)NCCCCNC(=O)/N=C(/N)NCCC[C@H](NC(=O)[C@H](CCC(N)=O)NC(=O)[C@@H]1CCCN1C(=O)[C@H](C)NC(=O)[C@H](C)NC(=O)[C@H](CC(C)C)NC(=O)[C@H](CO)NC(=O)[C@H](Cc1c[nH]c2ccccc12)NC(=O)[C@H](Cc1ccc(O)cc1)NC(=O)[C@@H](N)CCC(=O)O)C(=O)N[C@@H](Cc1ccccc1)C(N)=O.O=C(O)C(F)(F)F.O=C(O)C(F)(F)F` (H-EYWSLAAPQ[X6]F-NH2), the Stability result in series [1] was “Stable”. The molecule also displayed a Ki in series [4] of 41 nM.

`CC(C)C[C@H](NC(=O)[C@H](CO)NC(=O)[C@H](Cc1c[nH]c2ccccc12)NC(=O)[C@H](Cc1ccc(O)cc1)NC(=O)[C@@H](N)CCC(=O)O)C(=O)N[C@@H](C)C(=O)N[C@@H](C)C(=O)N1CCC[C@H]1C(=O)N[C@@H](CCC(N)=O)C(=O)N[C@@H](CCCN/C(N)=N\C(=O)NCCCCN)C(=O)N[C@@H](Cc1ccccc1)C(N)=O.O=C(O)C(F)(F)F.O=C(O)C(F)(F)F.O=C(O)C(F)(F)F` (H-EYWSLAAPQ[X7]F-NH2): in series [1], the Stability entry is “Stable”. The Ki in [4] came to 27 nM.

Consider `CC[C@H](C)[C@H](NC(=O)[C@H](Cc1ccc(O)cc1)NC(=O)[C@@H]1CCCN1C(=O)[C@H](CCCN/C(N)=N\C(=O)NCCOCCOCCN)NC(=O)[C@@H](N)CCCNC(=N)N)C(=O)N[C@@H](CC(C)C)C(=O)O` (H-R[X4]PYIL-OH), for which, in series [5], the affinity, expressed as Ki, was 0.36 nM.

By IC50 is commonly meant the concentration needed to halve the response being measured. The low end stands for higher potency, the high end for lower potency. Regarding `CC[C@H](C)[C@H](NC(=O)[C@H](Cc1ccc(O)cc1)NC(=O)[C@@H]1CCCN1C(=O)[C@H](CCCNC(=N)N)NC(=O)[C@@H](N)CCCN/C(N)=N/C(=O)NCCCCN)C(=O)N[C@@H](CC(C)C)C(=O)O.O=C(O)C(F)(F)F.O=C(O)C(F)(F)F.O=C(O)C(F)(F)F.O=C(O)C(F)(F)F` (H-[X2]RPYIL-OH), the Stability result in series [1] is recorded as “Stable”. Moreover, the EC50 in series [6] (read-out: EC50) is 1.7 nM; in series [6] (read-out: pEC50 (converted)), 1.55 nM. Also, the IC50 in series [5] was 1.35 nM. In addition, the Ki was determined as 0.47 nM in series [5], 0.69 nM in series [7] and 0.74 nM in [8].

As for `CC[C@H](C)[C@H](NC(=O)[C@H](Cc1ccc(O)cc1)NC(=O)[C@@H]1CCCN1C(=O)[C@H](CCCNC(=N)N)NC(=O)[C@@H](N)CCCN/C(N)=N/C(=O)NCCOCCOCCN)C(=O)N[C@@H](CC(C)C)C(=O)O` (H-[X3]RPYIL-OH), the Ki in series [5] was 0.26 nM.

`CC(C)C[C@H](NC(=O)[C@H](CCCNC(=N)N)NC(=O)[C@H](Cc1ccc(O)cc1)NC(=O)CCCCCCC(=O)N[C@@H](Cc1ccc(O)cc1)C(=O)N[C@@H](CCCNC(=N)N)C(=O)N[C@@H](CC(C)C)C(=O)N[C@@H](CCCNC(=N)N)C(=O)N[C@@H](Cc1ccc(O)cc1)C(N)=O)C(=O)N[C@@H](CCCNC(=N)N)C(=O)N[C@@H](Cc1ccc(O)cc1)C(N)=O` (I: YRLRY-NH2 / II: YRLRY-NH2; linker I:N-II:N via Suberoyl): the affinity in series [9], expressed as Ki, was 7.4 nM.

In series [9], `CCC(=O)NCCCCNC(=O)/N=C(\N)NCCC[C@H](NC(=O)[C@H](Cc1ccc(O)cc1)NC(=O)CCCCCCC(=O)N[C@@H](Cc1ccc(O)cc1)C(=O)N[C@@H](CCCNC(=N)N)C(=O)N[C@@H](CC(C)C)C(=O)N[C@@H](CCCNC(=N)N)C(=O)N[C@@H](Cc1ccc(O)cc1)C(N)=O)C(=O)N[C@@H](CC(C)C)C(=O)N[C@@H](CCCNC(=N)N)C(=O)N[C@@H](Cc1ccc(O)cc1)C(N)=O` (I: Y[X1]LRY-NH2 / II: YRLRY-NH2; linker I:N-II:N via Suberoyl) showed a Ki of 3.6 nM. This Ki is about 2.1-fold lower than that of the molecule before.

The molecule `CC(C)C[C@H](NC(=O)[C@H](CCCNC(=N)N)NC(=O)[C@H](Cc1ccc(O)cc1)NC(=O)CCCCCCC(=O)N[C@@H](Cc1ccc(O)cc1)C(=O)N[C@@H](CCCN/C(N)=N/C(=O)NCCCCN)C(=O)N[C@@H](CC(C)C)C(=O)N[C@@H](CCCNC(=N)N)C(=O)N[C@@H](Cc1ccc(O)cc1)C(N)=O)C(=O)N[C@@H](CCCNC(=N)N)C(=O)N[C@@H](Cc1ccc(O)cc1)C(N)=O` (I: Y[X2]LRY-NH2 / II: YRLRY-NH2; linker I:N-II:N via Suberoyl) returned a Ki in [9] of 1.5 nM.
